Experimental findings from ChEMBL document CHEMBL1153742, “Cytotoxic constituents of the lichen Diploicia canescens” (J Nat Prod, 2009) are described below.

Each structure is given as a SMILES string.

What all share (assay type): functional, cell-based
Assay [1] deals with B16. Briefly: Cytotoxicity against mouse B16 cells after 48 hrs by MTT assay. To be noted: B16, 48 h. Summed up:
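Mouse B16 melanoma cells were seeded at 30 000 cells/mL in RPMI 1640 with 10% FCS on day 0. Compound dilutions were added on day 1. Cells were incubated at 37 °C under 10% CO2, and growth and viability were read by MTT after 48 h. IC50 was derived from at least three independent experiments, with three wells per concentration.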
A general note: Tetrazolium dyes change colour on reduction, which living cells bring about.

The next assay concerns HaCaT. As to the kind of experiment: Cytotoxicity against human HaCaT cells after 72 hrs by MTT assay. Summed up:
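HaCaT keratinocytes were seeded at 25 000 cells/mL in DMEM with 10% FCS, and after 5 h the medium was switched to reduced-serum DMEM. Serial dilutions from 0.25 to 100 µM were added on days 1, 2 and 3. Cells were incubated at 37 °C in 10% CO2 for 72 h, and viability was read by MTT on day 4. Each concentration ran in triplicate wells, and each experiment was repeated at least three times.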

In assay [2] the test system is B16. As to the kind of experiment: Cytotoxicity against mouse B16 cells after 72 hrs by MTT assay. To be noted: B16, 72 h. Summed up: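 B16 melanoma cells were seeded at 15 000 cells/mL in RPMI 1640 with 5% FCS, and after 5 h the medium was switched to RPMI with 1% FCS. Serial dilutions from 0.25 to 100 µM were added on days 1, 2 and 3. Cells were incubated at 37 °C in 10% CO2 for 72 h, and viability was read by MTT on day 4. Each concentration ran in triplicate wells, and each experiment was repeated at least three times.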

The term IC50 denotes the midpoint of a concentration-inhibition curve. Higher therefore signals weaker potency in that assay. On to `COC(=O)[C@@]12Oc3ccc(-c4ccc5c(c4O)C(O)C4=C(O)C[C@H](C)[C@@H](O)[C@]4(C(=O)OC)O5)c(O)c3C(=O)C1=C(O)C[C@H](C)[C@H]2O` (some centres undefined) [SECALONIC ACID D], for which the IC50 was found to be 0.28 µM with B16 [1] and 3.7 µM with HaCaT.
Take `COC(=O)c1c(Oc2c(C)c(Cl)c(OC)c(Cl)c2O)cc(OC)c(Cl)c1C` [BUELLIN]: the IC50 in the assay on B16 [2] is 0.25 µM; with HaCaT it was > 10 µM.
As to `COc1cc2c(c(C)c1Cl)Oc1cc(OC)c(Cl)c(C)c1C(=O)O2` [SCENSIDIN], the IC50 was found to be 0.4 µM in the assay with B16 [2] and 6.1 µM in the assay on HaCaT.
The corresponding values for `COc1c(Cl)c(C)c2c(c1Cl)OC(=O)c1c(cc(O)c(Cl)c1C)O2` [DECHLORODEPLOICIN] are 1.7 µM and 4.3 µM.
As for `COc1c(Cl)c(C)c2c(c1Cl)OC(=O)c1c(C)c(Cl)c(O)c(Cl)c1O2` [DIPLOICIN], the figures for the concentration for half-maximal inhibition (IC50) in the assay with B16 [2] and with HaCaT were 4 µM and > 10 µM, respectively.
Consider `COC(=O)[C@@]12Oc3ccc(-c4ccc5c(c4O)C(=O)C4=C(O)C[C@H](C)[C@H](O)[C@]4(C(=O)OC)O5)c(O)c3C(=O)C1=C(O)C[C@H](C)[C@@H]2O` [SECALONIC ACID B], for which the IC50 in the assay with B16 [1] was 2.8 µM; in the assay with HaCaT it was > 10 µM.
In the case of `COc1cc([C@@H]2c3cc4c(cc3[C@@H](O[C@@H]3O[C@@H]5CO[C@@H](C)O[C@H]5[C@H](O)[C@H]3O)[C@H]3COC(=O)[C@H]23)OCO4)cc(OC)c1O` [ETOPOSIDE], the IC50 in the assay with B16 [2] came out at 0.28 µM; in the assay with HaCaT, 0.55 µM.
